Results: ChEMBL document CHEMBL1138799, “4-benzyl- and 4-benzoyl-3-dimethylaminopyridin-2(1H)-ones, a new family of potent anti-HIV agents: optimization and in vitro evaluation against clinically important HIV mutant strains” (J Med Chem, 2004)

Legend:
[1] = tested on: Human immunodeficiency virus 1; assay: Inhibitory activity against HIV-1 mutant strain 101E; format: functional, organism-based
Outline: (§1)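 Mutant HIV-1 made by recombining mutant PR-RT sequence into a PR-RT-deleted HXB2 proviral clone. Serial compound concentrations plated, then virus (200 CCID50/well) and MT4 cells (30 000 cells/well; RPMI 1640, 10% FCS) added; 5 days at 37 °C, 5% CO2; viability read by MTT. EC50 = concentration giving 50% infection versus drug-free control; mock-infected cultures run in parallel for toxicity.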

[2] = tested on: Human immunodeficiency virus 1; assay: Inhibitory activity against HIV-1 double mutants strain 101E and 103N; format: functional, organism-based; outline: as §1
[3] = tested on: Human immunodeficiency virus 1; assay: Inhibitory activity against HIV-1 mutant strain 100I; format: functional, organism-based; outline: as §1
[4] = tested on: Human immunodeficiency virus 1; assay: Inhibitory activity against HIV-1 mutant strain 190S; format: functional, organism-based; outline: as §1
[5] = tested on: Human immunodeficiency virus 1; assay: Inhibitory activity against HIV-1 mutant strain 181C; format: functional, organism-based; outline: as §1
[6] = tested on: Human immunodeficiency virus 1; assay: Selectivity index of cytotoxic activity (CC50) to inhibitory activity (IC50) relative to LAI cell line; format: functional
Outline: (§2)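 MT4 human T-lymphoblastoid cells were grown in RPMI 1640 with 10% fetal calf serum and antibiotics at 37 °C and 5% CO2. A compound concentration series was combined with HIV-1 LAI at 200 CCID50/well and 30 000 cells/well. Mock-infected cultures with the same concentrations were run in parallel to measure cytotoxicity. After 5 days, cell viability was read by MTT colorimetry. EC50 is the concentration giving 50% infection versus the drug-free control.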

[7] = tested on: Human immunodeficiency virus 1; assay: Inhibitory activity against HIV-1 mutant strain 179E; format: functional, organism-based; outline: as §1
[8] = tested on: Human immunodeficiency virus 1; assay: Inhibitory activity against HIV-1 mutant strain 188L; format: functional, organism-based; outline: as §1
[9] = tested on: Human immunodeficiency virus 1; assay: Inhibitory activity against wild type HIV-1 LAI cell line; format: functional, organism-based; conditions: Human immunodeficiency virus 1, LAI; outline: as §2
[10] = tested on: Human immunodeficiency virus 1; assay: Inhibitory activity against HIV-1 mutant strain 190A; format: functional, organism-based; outline: as §1
[11] = tested on: Human immunodeficiency virus 1; assay: Inhibitory activity against HIV-1 mutant strain 106A; format: functional, organism-based; outline: as §1
[12] = tested on: Human immunodeficiency virus 1; assay: Inhibitory activity against HIV-1 mutant strain 138K; format: functional, organism-based; outline: as §1
[13] = tested on: Human immunodeficiency virus 1; assay: Inhibitory activity against HIV-1 mutant strain 103N; format: functional, organism-based; outline: as §1
[14] = tested on: Human immunodeficiency virus 1; assay: Inhibitory activity against HIV-1 double mutants strain 103N and 181C; format: functional, organism-based; outline: as §1
[15] = tested on: Human immunodeficiency virus 1; assay: Inhibitory activity against HIV-1 mutant strain 227C; format: functional, organism-based; outline: as §1
[16] = tested on: Human immunodeficiency virus 1; assay: Inhibitory activity against HIV-1 double mutants strain 227L and 106A; format: functional, organism-based; outline: as §1
[17] = tested on: Human immunodeficiency virus 1; assay: Inhibitory activity against HIV-1 double mutants strain 100I and 103N; format: functional, organism-based; outline: as §1

| Structure (SMILES) | IC50 [1] | IC50 [2] | IC50 [3] | IC50 [4] | IC50 [5] | Selectivity index [6] | IC50 [7] | IC50 [8] | IC50 [9] | IC50 [10] | IC50 [11] | IC50 [12] | IC50 [13] | IC50 [14] | IC50 [15] | IC50 [16] | IC50 [17] |
| --- | --- | --- | --- | --- | --- | --- | --- | --- | --- | --- | --- | --- | --- | --- | --- | --- | --- |
| CCOCn1c(Cc2ccccc2)c(C(C)C)c(=O)[nH]c1=O [EMIVIRINE] | 120 nM | 7940 nM | 40 nM | 7940 nM | 1990 nM | 1260 | 30 nM | 39800 nM | 8 nM | 1580 nM | 1990 nM | 70 nM | 790 nM | 100000 nM | 79400 nM | 100 µM | 25100 nM |
| CCc1c(C)nc(O)c(N(C)C)c1C(=O)c1cccc(/C=C/C#N)c1 | 8 nM | 10 nM | 6 nM | 6 nM | 10 nM | 10000 | 1 nM | 150 nM | 1 nM | 6 nM | 2 nM | 5 nM | 2 nM | 40 nM | 790 nM | 1 µM | 20 nM |
| CCc1c(C)nc(O)c(N(C)C)c1Cc1cccc(/C=C/C#N)c1 | 6 nM | 20 nM | 10 nM | 40 nM | 10 nM | 25100 | 1 nM | 150 nM | 0.4 nM | 8 nM | 2 nM | 3 nM | 2 nM | 30 nM | 390 nM | 3.16 µM | 30 nM |
